For one series, the system named is Jurkat. The experiment in a line: Cytotoxicity against human Jurkat T cells assessed as reduction in cell viability at 1 to 100 uM measured after 3 days by propidium iodide staining based CFSE staining. It counts as functional. Conditions: dose 1-100 µM; time 3 day.
In series [1] the test system is MV4-11. The experiment in a line: Induction of apoptosis in human MV4-11 cells assessed as increase in pro-apoptotic activity at 1 uM. Type of series: functional, cell-based.
The subject of series [2] is THP-1. The experiment in a line: Induction of apoptosis in human THP-1 cells assessed as increase in pro-apoptotic activity at 1 uM. Type of series: functional, cell-based.
Series [3] can be described thus: Metabolic stability in rat liver microsomes assessed as retention time of hydroxyl derivative metabolites by HPLC-HRMS analysis. It counts as ADME, Microsome. Put shortly:
(§1)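 Controls were heat-inactivated microsomes, no regenerating system, and drug-free blank. Samples were taken at 0, 15, 30, 60 and 120 min and quenched with cold acetonitrile. Analysis was by LC-HRMS (C18, water/acetonitrile gradient, ± ESI), with metabolites predicted by SyGMa.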

A short description of series [4]: Metabolic stability in rat liver microsomes assessed as retention time of dihydroxyl derivative metabolite by HPLC-HRMS analysis. Type of series: ADME, Microsome. The method, boiled down: as §1
Series [5] is described as follows: Metabolic stability in rat liver microsomes assessed as retention time of hydrogenated dihydroxyl derivative metabolite by HPLC-HRMS analysis. Type of series: ADME, Microsome. Put shortly:
as §1

The test system of series [6] is MV4-11. The experiment in a line: Induction of apoptosis in human MV4-11 cells assessed as increase in pro-apoptotic activity at 0.1 uM. Type of series: functional, cell-based. The method, boiled down:
(§2)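 THP1 or MV4-11 cells (1 × 10^4/well) exposed to inhibitor at 0.1 or 1 μM, alone or with dipyridamole 1.0 μM and/or uridine 5 μM, for 3 days. Apoptosis was read as annexin V-FITC staining by flow cytometry. n = 3; ANOVA/Tukey.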

Series [7] concerns THP-1. The experiment in a line: Induction of apoptosis in human THP-1 cells assessed as increase in pro-apoptotic activity at 0.1 uM. Type of series: functional, cell-based. Put shortly:
as §2

The test system of series [8] is THP-1. The experiment in a line: Antileukemic activity against human THP-1 cells xenografted in Balb/c mouse assessed as reduction in tumor weight at 20 mg/kg, ip. Type of series: functional, organism-based.
Series [9] has as its system THP-1. The experiment in a line: Antileukemic activity against human THP-1 cells xenografted in Balb/c mouse assessed as reduction in volume at 20 mg/kg, ip measured twice a week. It counts as functional, organism-based.
Series [10] is described as follows: Metabolic stability in rat liver microsomes assessed as retention time of parent compound by HPLC-HRMS analysis. Type of series: ADME, Microsome. The method, boiled down:
as §1

The source made the active and inactive calls. The calls are words filed in the database; no cut-off is given here.

On to `Cc1cc(Oc2ccccc2)c(C(C)C)cc1NC(=O)c1c(O)nn2ccccc12`, for which the CC30 with Jurkat is >100 µM. In addition, the result in the series on MV4-11 [1] and in the series on THP-1 [2] was Active.

For the molecule `O=C(Nc1c(F)c(F)c(-c2ccccc2)c(F)c1F)c1c(O)nn2ccccc12`, the Retention_time was found to be 13.41 min in series [3], 10.59 min in series [4] and 14.14 min in series [5].

Take `Cc1cc(NC(=O)c2c(O)nn3ccccc23)c(C(C)C)cc1Oc1ccccc1`: the CC30 with Jurkat is >100 µM. Further, the outcome with MV4-11 [6], in the series with THP-1 [7], with THP-1 [8] and in the series on THP-1 [9] was Active. Besides, in [10], the Retention_time was 17.33 min.

Values taken from ChEMBL document CHEMBL5108054, “Targeting Acute Myelogenous Leukemia Using Potent Human Dihydroorotate Dehydrogenase Inhibitors Based on the 2-Hydroxypyrazolo[1,5-a]pyridine Scaffold: SAR of the Aryloxyaryl Moiety” (J Med Chem, 2022).
